Compounds with a hit are over-represented: about 1.8% of the library has one in this group of screens.
CHRM5 agonist: agonists of human muscarinic M5 receptor (CHRM5); P08912; CHO-K1 hM5 cells, Fluo-8 calcium fluorescence; 0% DMSO wells, 100% maximal acetylcholine response; activation, % at 3 µM; 360,000 tested, 0.19% active; AID 624037;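 active = activation above the run's mean over test compounds plus 3 SD, cut at about 23% in these data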;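 note: signal is peak over basal fluorescence ratio across the kinetic read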
CHRM4 antagonist: CHRM4 antagonism in calcium assay. P08173. inhibition, % at 3 µM. 360,000 tested, 0.73% active. AID 624125. CHO-hM4 cells, ACh EC80, Fluo-8 calcium fluorescence;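 active = inhibition above its plate's cutoff, the mean inhibition of sample wells plus 3 SD, cut at about 27% in these data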
Target sequence (P08173 whole entry, looked up): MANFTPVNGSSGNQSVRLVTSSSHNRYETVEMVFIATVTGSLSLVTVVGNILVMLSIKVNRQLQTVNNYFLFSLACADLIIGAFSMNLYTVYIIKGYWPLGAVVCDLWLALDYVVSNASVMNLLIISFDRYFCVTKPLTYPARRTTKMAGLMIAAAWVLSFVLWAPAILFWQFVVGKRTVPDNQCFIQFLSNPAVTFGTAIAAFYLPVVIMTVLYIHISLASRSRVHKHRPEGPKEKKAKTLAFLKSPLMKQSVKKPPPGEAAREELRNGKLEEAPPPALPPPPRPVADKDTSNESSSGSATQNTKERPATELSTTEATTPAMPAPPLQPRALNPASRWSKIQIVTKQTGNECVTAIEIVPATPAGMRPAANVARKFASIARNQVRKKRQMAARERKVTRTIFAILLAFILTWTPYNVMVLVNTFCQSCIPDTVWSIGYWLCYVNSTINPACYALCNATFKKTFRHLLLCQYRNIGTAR
M4 ag: CHRM4 agonism in calcium assay; P08173; CHO-K1 hM4/Gqi5, Fluo-8 calcium fluorescence; vehicle 0%, full acetylcholine response 100%; activation, % at 3 µM; 360,000 tested, 0.14% active; AID 624127;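 active = activation above the run mean over all test wells plus 3 SD, cut at about 32% in these data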;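 note: peak over basal fluorescence ratio per well then scaled between controls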
M4 PAM: CHRM4 positive allosteric modulation. P08173. CHO-K1 hM4/Gqi5, Fluo-8 calcium fluorescence, ACh EC20; 0% = ACh EC20, 100% = maximal ACh. activation, % at 3 µM. 360,000 tested, 0.4% active;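 active = activation above its plate's cutoff, the mean activation of sample wells plus 3 SD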
M5 antag: blocks acetylcholine activation of human M5 receptor; inhibition, % at 3 µM; P08912; 360,000 tested, 0.59% active; CHO-hM5 cells, Fluo-8 calcium fluorescence, ACh EC80; AID 624040;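 active = inhibition above a per-plate cutoff, the mean of that plate's test compounds plus 3 SD, cut at about 27% in these data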
CHRM5 PAM: positive allosteric modulators of human muscarinic M5 receptor | AID 624038 | CHO-K1 hM5, Fluo-8 calcium, ACh EC20 PAM; 0% = ACh EC20, 100% = ACh EC100 | P08912 | 360,000 tested, 0.3% active | activation, % at 3 µM;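 active = activation above the run cutoff, the mean activation of all test compounds plus 3 SD, cut at about 18% in these data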
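Replicates: One well per compound, no replicates | System: Human M5 receptor in CHO-K1 cells | Benchmarks: Low control EC20 acetylcholine (0%), high control EC100 acetylcholine (100%) | Probe or stimulus: Acetylcholine, EC20 level | Times: Fluo-8 loading 80 min at 37 °C plus 30 min room temperature | Signal: Intracellular calcium via Fluo-8 fluorescence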
Hits are given with their value; i = inactive; nt = no result shown.

SMILES | CHRM5 agonist | CHRM4 antagonist | M4 ag | M4 PAM | M5 antag | CHRM5 PAM
CCCC[N+]1(C)[C@@H]2CC(OC(=O)[C@H](CO)c3ccccc3)C[C@H]1[C@@H]1O[C@@H]12 (some centres undefined) | i | 92 | i | i | 72 | i
COc1cc2c(cc1OC)C13CCN4CC5=CCOC(CC(=O)O)C(C5CC41)C3N2 (centres undefined) | i | i | i | i | i | i
O=c1[nH]c2ccccc2n1C1CCN(C(CCc2ccccc2)c2nnnn2-c2ccc3c(c2)OCCO3)CC1 (centres undefined) | i | i | i | i | i | i
C[C@H]1OC[C@@H](C[N+](C)(C)C)O1 | 107 | 73 | 98 | i | 96 | i
COc1ccc(-n2c(/C=C3/C(=O)Nc4ccccc43)nc3ccccc3c2=O)cc1 | i | 97 | i | i | i | i
CCC(CC)C1C(C#N)=C(N)Oc2c1c(=O)oc1ccccc21 (centres undefined) | i | i | i | i | i | i
C=C1C(C)C2C(Cc3ccccc3)NC(=O)C23C(OC(C)=O)C=CC(C)(O)CC(C)CC=CC3C1O (centres undefined) | i | i | i | i | i | 21
Cc1ccc(S(=O)(=O)NCCC(=O)Nc2ccc(Cl)cc2C(=O)c2ccccc2)cc1 | i | i | i | i | i | i
O=C(C[N+]12CCC(CC1)C(CO)C2)c1ccc(Br)cc1 (centres undefined) | i | i | i | i | i | i
C(#CCN1CCCCC1)COCc1ccccc1 | i | i | i | i | i | i
COc1ccc(C(=O)C2CCCN(C3CSCCSC3)C2)cc1OC (centres undefined) | i | 39 | i | i | i | i
CCN(CC)C(=O)c1ccc(NC(=O)c2cn(-c3ccccc3)nc2-c2ccc(OC)cc2)cc1 | i | i | i | i | 28 | i
O=[N+]([O-])c1ccc(-[n+]2c(-c3ccccc3)cc(-c3ccccc3)cc2-c2ccccc2)cc1 | i | 40 | i | i | i | i
C[N+]1(C)[C@@H]2CC(OC(=O)[C@H](CO)c3ccccc3)C[C@H]1[C@@H]1O[C@@H]12 (some centres undefined) | i | nt | nt | nt | 98 | i
C[n+]1c(-c2ccccc2)cc(CCCCc2cc(-c3ccccc3)[n+](C)c(-c3ccccc3)c2)cc1-c1ccccc1 | i | 47 | i | i | i | i
O=C(NC1CN2CCC1CC2)c1cccc(Cl)c1 (centres undefined) | i | i | i | i | i | i
C=CCn1c(O)c(C(C)=NC(C)c2ccccc2)c(=O)[nH]c1=O (centres undefined) | i | i | i | i | i | i
CN(C)CC#CCC(O)(c1ccccc1)C1CCCC1 (centres undefined) | i | 87 | i | i | 94 | i
COC(=O)C1=C(c2ccc(OCc3ccccc3)cc2)C[C@@H]2CC[C@H]1N2C | i | i | i | i | i | i
CC1(C)CSC(=NCc2ccccc2)N1 | 26 | i | 64 | i | i | i
O=C(Nc1ccc(Cl)c(Cl)c1)c1ccco1 | i | i | i | i | i | i
CCCCCCn1c(O)c(C=Nc2c(C)n(C)n(-c3ccccc3)c2=O)c(=O)[nH]c1=O | i | i | i | i | i | 25
C[C@@H]1COc2cccc(N3CCN(C)CC3)c2S(=O)(=O)N1 | i | i | i | i | i | i
C[N+]1(C)[C@@H]2CC[C@H]1CC(OC(=O)C(c1ccccc1)c1ccccc1)C2 (some centres undefined) | i | 99 | i | i | 99 | i
CCC(=O)C(CCN1CCOCC1)(c1ccccc1)c1ccccc1 | i | i | i | i | i | i
SMILES | CHRM5 agonist | CHRM4 antagonist | M4 ag | M4 PAM | M5 antag | CHRM5 PAM
COc1cc2c(cc1OC)C13CCN4CC5CCOC6CC(=O)N2C1C6C5CC43 (centres undefined) | i | i | i | i | i | i
COc1ccc(CC(=O)C2C(=O)N(C)c3ccccc32)cc1OC (centres undefined) | i | i | i | i | i | i
CCC1(C)OC(c2ccccc2)=C/C(=C/C=C2C(=O)NC(=O)NC2=O)O1 (centres undefined) | 61 | i | i | i | i | i
COc1ccc(-n2c(O)c(/C=C/C=Nc3ccccc3)c(=O)[nH]c2=O)cc1 | 24 | i | i | i | i | i
O=C(O)C1CN2CCC1CC2 (centres undefined) | 37 | i | i | i | i | i
CCOC(=O)[C@]12Cc3cc(C)ccc3[C@H]1N(Cc1ccccc1)C(=O)c1cc(F)c(F)cc12 | i | i | i | i | i | i
CC(C)C(O)(C(=O)OCC1=CCN2CCC(O)C12)C(C)O (centres undefined) | i | i | i | i | i | i
O=C(NCC1=C(c2ccc3ccccc3c2)C[C@@H]2CC[C@H]1N2Cc1ccco1)c1cccnc1 | i | i | i | i | i | i
O=c1[nH]c(=O)n(-c2ccccc2)c(O)c1/C=C/C=Nc1ccccc1 | i | i | i | i | i | i
O=C(OC1CCN(CCCl)CC1)C(c1ccccc1)c1ccccc1 | i | 57 | i | i | 64 | i
CCN(CC)c1ccc(/C=C2\C(=O)NC(=S)N(C)C2=O)o1 | 37 | i | i | i | i | i
Cc1nn(Cc2ccc(Cl)cc2Cl)c(Cl)c1C(=O)O | i | i | i | 21 | i | i
CS(=O)(=O)c1ccc(C2=C(CNC(=O)c3cccs3)[C@H]3CC[C@@H](C2)N3CCOc2ccccc2)cc1 | i | i | i | i | i | i
CC1OC(C[N+](C)(C)C)CC1O (centres undefined) | 102 | 30 | 71 | i | 95 | i
COC1C(C)OC(OC2CC(C)(O)Cc3cc4c(c(O)c32)C(=O)c2c(O)cc3c(c2C4=O)OC2OC3(C)C(O)C(N(C)C)C2O)C(OC)C1(C)OC (centres undefined) | 30 | i | i | i | i | i
CCOC(=O)[C@]12Cc3cc(C)ccc3[C@H]1N(C(C)C)C(=O)c1ccccc12 | i | i | i | i | i | 22
C[C@@H]1CN([C@@H](C)CO)C(=O)CCCn2nncc2CO[C@@H]1CN(C)C(=O)Oc1cccc2ccccc12 | i | i | i | i | i | i
COc1ccccc1N1C(=O)NC(=O)C(CCc2ccncc2)(CCc2ccncc2)C1=O | i | i | i | i | i | 28
CN1CCCC1C(O)(c1ccccc1)c1ccccc1 (centres undefined) | i | i | i | i | i | i
C1CN(P2(N3CC3)=NP(N3CC3)(N3CC3)=NP(N3CC3)(N3CC3)=N2)CCO1 (centres undefined) | i | i | i | i | i | i
CS(=O)(=O)c1ccc(C2=C(CNC(=O)c3nccs3)[C@H]3CC[C@@H](C2)N3CCOc2ccccc2)cc1 | i | 49 | i | i | i | i
CCN1CCN(Cc2cc(Br)cc(OC)c2O)CC1 | i | 39 | i | i | i | i
C[N+]12CCC(CC1)C(=C(c1ccccc1)c1ccccc1)C2 | i | 97 | i | i | 99 | i
